# Compounds with a hit are over-represented: about 3% of the library has one in this group of screens.
# 5HT1a antag = human 5-HT1a receptor antagonists, primary screen, cell-based, CHO, Ga15 NFAT-bla reporter. 5-hydroxytryptamine receptor 1A (Homo sapiens), P08908. CHO 5-HT1a Ga15 NFAT-bla reporter, antagonist mode. inhibition, % at 10 µM. 0.68% of 62,000 active;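 active = inhibition above the mean of all tested compounds plus 3 SD, cut at about 43% in these data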;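 also: receptor stimulated by 5-CT agonist at 100 nM near EC80; beta-lactamase reporter measured by ratiometric fluorescence of a cleavable substrate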
# Target sequence (P08908 whole entry, looked up): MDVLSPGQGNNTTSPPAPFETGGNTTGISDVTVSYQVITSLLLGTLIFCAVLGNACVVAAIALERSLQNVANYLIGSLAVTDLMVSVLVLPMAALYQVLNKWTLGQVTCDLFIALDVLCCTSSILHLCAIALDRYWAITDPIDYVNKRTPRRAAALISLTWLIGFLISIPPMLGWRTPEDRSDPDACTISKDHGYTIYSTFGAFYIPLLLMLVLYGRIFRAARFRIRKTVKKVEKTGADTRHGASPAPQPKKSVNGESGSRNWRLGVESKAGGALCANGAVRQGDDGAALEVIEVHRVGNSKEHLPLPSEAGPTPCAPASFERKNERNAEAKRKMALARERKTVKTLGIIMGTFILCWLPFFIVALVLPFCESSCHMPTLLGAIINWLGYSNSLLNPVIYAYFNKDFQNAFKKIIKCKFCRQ
# HTR1E agonist = 5-HT1E receptor agonists, primary screen, cell-based, HTS | 5-hydroxytryptamine receptor 1E (Homo sapiens), P28566 | activation, % at 6 µM | 0.69% of 65,000 active | CHO 5-HT1E Ga15 NFAT-bla reporter, FRET; 0% DMSO wells, 100% control agonist wells;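 active = activation above a set limit, the screen-wide mean activation plus 3 SD, cut at about 8.5% in these data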;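 also: 100% = positive control agonist at 1 µM giving full maximal response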
# S1P1 ag pot = S1P1 agonists and agonism potentiators, primary screen, cell-based, primary and confirmation screens, CRE-bla reporter; S1P1 CRE-bla cells, forskolin, beta-lactamase FRET, potentiator mode; S1P1 agonist co-added at EC20, 2 nM; 100% = saturating reference agonist, 0% = basal; activation, % at 9.5 µM; 0.57% of 56,000 active; AID 449, 2006;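 active = activation above a cutoff set at the mean activation of all tested compounds plus 3 SD, cut at about 54% in these data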;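 also: forskolin at 4 µM as EC80 and the EC20 agonist is SEW2871; 100% = SEW2871 at its EC100 plus forskolin at EC80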
# HTR1A agonist = human 5-HT1a receptor agonists, primary screen, cell-based, CHO, Ga15 NFAT-bla reporter; CHO 5-HT1a Ga15 NFAT-bla reporter, FRET ratio; 0% basal, 100% maximal reference agonist; 0.56% of 65,000 active; activation, % at 10 µM; AID 567, 2006; 5-hydroxytryptamine receptor 1A (Homo sapiens), P08908;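 active = activation above the screen-wide mean activation plus 3 SD, cut at about 19% in these data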;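 also: 0% = DMSO wells and 100% = 5-CT at EC100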
# S1P3 agonist = human S1P3 receptor agonists, primary screen, cell-based, primary and confirmation, NFAT-BLA reporter; Sphingosine 1-phosphate receptor 3 (Homo sapiens), Q99500; S1P3 NFAT-BLA reporter cells, agonism, FRET ratio; relative to 1 µM S1P, basal subtracted; activation, % at 4.5 µM; 0.1% of 60,000 active;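 active = activation above the screen-wide mean plus 3 SD, cut at about 4.5% in these data, passing the limit was not always enough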
#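 Assay system: stable CHO line with human S1P3, Gα16, NFAT-BLA reporter; Detection: FRET β-lactamase substrate fluorescence, excitation 405 nm, 460/535 nm emission ratio, background-subtracted; Read-out: percent activation versus median 1 µM S1P response, basal-subtracted, per plate; Incubation: cells plated overnight, compound 4 h 37 °C, substrate 2 h RT.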
# HTR1E antagonist = 5-HT1E receptor antagonists, primary screen, cell-based, HTS; 5-hydroxytryptamine receptor 1E (Homo sapiens), P28566; CHO 5-HT1E Ga15 NFAT-bla reporter, FRET, antagonist; inhibition, % at 6 µM; 0.99% of 65,000 active; AID 571, 2007;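 active = inhibition above a set limit, the mean inhibition across every tested compound plus 3 SD, cut at about 29% in these data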;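 also: signal is the 460 over 535 nm emission ratio of beta-lactamase substrate; 0% = agonist plus DMSO wells and 100% = wells without agonist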
# Starred values were filed as active, the others as inactive; . = no result shown.
SMILES,5HT1a antag,HTR1E agonist,S1P1 ag pot,HTR1A agonist,S1P3 agonist,HTR1E antagonist
CCCCOc1ccc(C(=O)Nc2ccc(N3CCN(C)CC3)cc2)cc1,11,15*,-6,-3,0,11
CC(C)(C)n1ncc2c(=O)n(CC(=O)N3CCN(c4ccccc4)CC3)cnc21,-5,-1,-14,-2,1,-1
COc1ccccc1-c1nc(-c2ccncc2)no1,8,0,25,-2,-1,-5
COC(=O)c1cn(C(=O)c2ccco2)c2ccccc12,-5,0,-9,-2,-2,-5
Cc1nn(Cc2ccc(Cl)c(Cl)c2)c(C)c1NC(=O)c1cc(-c2ccco2)on1,38,0,96*,6,-1,23
CCOC(=O)N1CCC(N2Cc3cccc(C(=O)O)c3C2=O)CC1,-2,0,-16,83*,-1,-6
CC1CCCCN1S(=O)(=O)c1ccc2c(c1)CCN2C(=O)C1CCC1 (configuration not stated),4,1,-32,-3,-1,12
CC1(c2ccc(Cl)cc2Cl)OCC(Cn2ccnc2)O1 (configuration not stated),16,-2,7,1,-1,12
CN1C(=O)C(C(=O)NC(C)(C)C)C2c3ccccc3OC13CCCCC23 (configuration not stated),8,0,5,0,0,-2
CCN(CC)CCNC(=O)c1sc2nc(-c3ccccc3)cn2c1C,2,1,-10,-3,-1,0
CCOc1ccc(-c2nc(-c3ccc(OC)cc3)no2)cc1OCC,-4,0,98*,-4,0,-3
CCCCn1nc(NC(=O)c2cccs2)c2cc3cc(OC)ccc3nc21,0,4,-1,22*,1,20
COc1c2c(nc3occc13)C(CCC(C)(C)O)(OC)C(O)CC2 (configuration not stated),-11,26*,-6,-2,2,-13
COc1ccccc1N1CCN(C/C(O)=C(\C#N)c2nc(-c3ccccc3)cs2)CC1,10,10*,24,1,0,3
CCN(CCNC(=O)C1CCN(c2nnc(-n3cccc3)s2)CC1)c1ccccc1,-19,1,-2,-2,1,-4
CCOc1ccccc1C1CC(=O)Nc2cc3c(cc21)OCCO3 (configuration not stated),44*,-1,-2,-4,0,64*
COCCCNC(=O)c1ccc(CS(=O)(=O)c2ccc(OC)cc2)o1,10,-1,-9,0,-1,31*
CCOc1ccc(-n2c(SCC(N)=O)nc3c(c2=O)SCC3)cc1,-5,0,.,0,.,-9
Cc1ccc(C2C=C(c3ccc4c(c3)OCO4)Nc3ncnn32)cc1 (configuration not stated),10,0,-36,-3,1,7
O=C(OCn1nnc2ccccc2c1=O)C1COc2ccccc2O1 (configuration not stated),8,2,-20,-3,0,-7
O=C(COc1ccc(-c2nnco2)cc1)NC1CCCc2ccccc21 (configuration not stated),-9,0,-8,-2,0,-1
COC(=O)c1[nH]c2ccccc2c1NC(=O)CN1CCN(C(=O)c2ccco2)CC1,9,0,0,-3,-2,-2
N=c1c(C(=O)NCc2ccc(F)cc2)cc2c(=O)n3ccccc3nc2n1CC1CCCO1 (configuration not stated),-19,9.1*,-176,30*,6,-15
CCCCN(CC)CCCNC(=O)c1cc2c(=O)n(C)c3ccccc3c2n1C,-3,17*,-43,-2,0,-2
Cc1nn(-c2ccc(Cl)cc2)c2[nH]c(=O)c(CNCc3ccc4c(c3)OCO4)cc12,11,-1,-5,-1,0,-2
SMILES,5HT1a antag,HTR1E agonist,S1P1 ag pot,HTR1A agonist,S1P3 agonist,HTR1E antagonist
CCN(CCCc1ccccc1)CCCc1ccccc1,.,31*,-16,0,-3,5
CCCC(=O)c1ccc(N2CCN(C(=O)c3ccccc3Br)CC2)c(F)c1,-1,1,98*,4,-2,-5
Cc1cccc(N2CCN(C(=O)CCn3c(=O)[nH]c4ccccc4c3=O)CC2)c1C,-18,0,8,2,0,-9
COc1ccc(N2CCN(CCNC(=O)C3CCN(S(=O)(=O)c4cccs4)CC3)CC2)cc1,-4,-1,11,0,-2,-4
O=C(CSc1nc2ccccc2o1)Nc1ccc(N2CCOCC2)c(Cl)c1,-4,0,119*,1,-2,12
COc1cc(-c2nnc3sc(C4CCCCC4)nn23)cc(OC)c1OC,-10,1,-16,-1,1,40*
N#CCCS(=O)(=O)c1nnnn1-c1ccccc1,87*,-1,70*,0,-1,79*
CCN1CCN(c2nc3c(c(=O)n(C)c(=O)n3C)n2CCSc2nccc(C)n2)CC1,-5,1,-13,-1,1,1
COc1cccc(-n2c(SCC(=O)NC(C)(C)C)nnc2-c2ccoc2C)c1,1,0,3,-1,-1,3
Cc1cc(N2CCN(C(=O)c3ccco3)CC2)n2nc(C)nc2n1,-6,0,1,0,-1,3
COc1ccc(-n2c(NC(=O)c3ccco3)c(C#N)c3nc4ccccc4nc32)cc1,7,6,-31,22*,4,11
COc1cccc(Cn2c(-c3nonc3N)nc3ccccc32)c1,46*,0,7,-2,0,39*
c1ccc2c(c1)[nH]c1nc(SCCN3CCOCC3)nnc12,-3,0,.,1,-1,3
Cc1ccc(S(=O)(=O)N2CC3(C)CN(S(=O)(=O)c4ccc(C)cc4)CC(C)(C2)C3O)cc1 (configuration not stated),-14,9.9*,-7,3,1,0
Cn1cc(C(=O)N2CCN(C(=O)c3ccco3)CC2)c2c3ccccc3n(C)c2c1=O,-9,1,-18,-2,-1,2
Nc1nc(NC(=O)c2cccc(S(=O)(=O)N3CCCCCC3)c2)nc(-c2ccccc2)n1,-10,0,.,4,.,6
O=C(c1cnn2c(C(F)(F)F)cc(-c3ccco3)nc12)N1CCc2ccccc2C1,0,0,6,1,-1,-6
c1ccc(-c2nnc(N3CCOCC3)nc2-c2ccccc2)cc1,5,2,8,-1,31*,4
